Active and inactive are the calls of the source. The calls are words filed in the database; no cut-off is given here. Square brackets hold non-standard residues; d marks the D form. Peptide text beside a SMILES is read from it. * marks the point of attachment. X1 = CC[C@H](C)[C@@H](OC(=O)/C=C/c1ccccc1)C(=O)*; dNMeF = CN[C@H](Cc1ccccc1)C(=O)O; NMeL = CN[C@@H](CC(C)C)C(=O)O

The test system of experiment [1] is MDA-MB-231. The experiment in a line: Antiproliferative activity against human MDA-MB-231 cells after 48 hrs by MTT assay. The experiment is classed as functional, cell-based. Particulars: Homo sapiens, MDA-MB-231, 48 h; read-out: IC50. The method in brief:
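MDA-MB-231 cells are grown in DMEM with 10% FBS and seeded at 10,000 cells/well for 24 h. Cells are then exposed to graded compound concentrations or DMSO for 48 h. Viability is measured by MTT.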
(In general: Formazan colour is commonly taken as a measure of viable cells.)

The target in experiment [2] is Somatostatin receptor type 3 (Homo sapiens, UniProt P32745). Nature of the experiment: Antagonist activity at human SSTR3 expressed in HEK293 cells assessed as [Tyr1]-somatostatin 14-induced beta-arrestin recruitment at 10 uM pre-incubated for 30 mins before [Tyr1]-somatostatin 14 stimulation for 90 or 180 mins by chemiluminescence method. It is filed as functional, cell-based. Details: scale not given: the % may be the effect or the level left. (In general: Arrestin recruitment assays detect the binding of arrestin to an activated receptor.)
Chain of Somatostatin receptor type 3 (P32745 whole entry): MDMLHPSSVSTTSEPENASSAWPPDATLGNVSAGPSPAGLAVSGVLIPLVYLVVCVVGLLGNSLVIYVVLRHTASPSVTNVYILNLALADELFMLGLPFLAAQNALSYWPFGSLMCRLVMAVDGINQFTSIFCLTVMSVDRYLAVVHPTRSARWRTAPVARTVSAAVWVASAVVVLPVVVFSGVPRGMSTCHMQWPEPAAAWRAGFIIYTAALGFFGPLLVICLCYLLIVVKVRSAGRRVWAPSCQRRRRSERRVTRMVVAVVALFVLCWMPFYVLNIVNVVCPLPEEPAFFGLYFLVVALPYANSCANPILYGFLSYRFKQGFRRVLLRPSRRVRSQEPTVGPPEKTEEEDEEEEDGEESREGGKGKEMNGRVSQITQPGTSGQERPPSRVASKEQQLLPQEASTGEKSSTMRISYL

The target in experiment [3] is T1, C-C chemokine receptor type 10 (Homo sapiens) (UniProt P46092).
T1 sequence (whole entry): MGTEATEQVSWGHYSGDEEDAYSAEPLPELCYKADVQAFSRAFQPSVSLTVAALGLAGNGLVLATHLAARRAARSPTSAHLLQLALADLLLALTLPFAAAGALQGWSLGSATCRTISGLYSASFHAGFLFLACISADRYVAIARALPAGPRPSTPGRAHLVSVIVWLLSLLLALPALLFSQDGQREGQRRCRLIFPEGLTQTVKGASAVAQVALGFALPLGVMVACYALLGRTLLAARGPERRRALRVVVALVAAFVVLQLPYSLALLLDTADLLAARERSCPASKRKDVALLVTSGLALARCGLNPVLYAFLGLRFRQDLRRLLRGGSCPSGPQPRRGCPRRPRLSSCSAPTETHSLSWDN
Nature of the experiment: Antagonist activity at human CCR10 expressed in human U2OS cells assessed as inhibition of CCL27-induced beta-arrestin recruitment at 10 uM pre-incubated for 30 mins before CCL27 stimulation for 90 or 180 mins by chemiluminescence method. The experiment is classed as functional, cell-based. Details: scale not given: the % may be the effect or the level left.

Another experiment concerns the target T2, Oxytocin receptor (Homo sapiens, UniProt P30559).
T2 sequence (P30559 whole entry): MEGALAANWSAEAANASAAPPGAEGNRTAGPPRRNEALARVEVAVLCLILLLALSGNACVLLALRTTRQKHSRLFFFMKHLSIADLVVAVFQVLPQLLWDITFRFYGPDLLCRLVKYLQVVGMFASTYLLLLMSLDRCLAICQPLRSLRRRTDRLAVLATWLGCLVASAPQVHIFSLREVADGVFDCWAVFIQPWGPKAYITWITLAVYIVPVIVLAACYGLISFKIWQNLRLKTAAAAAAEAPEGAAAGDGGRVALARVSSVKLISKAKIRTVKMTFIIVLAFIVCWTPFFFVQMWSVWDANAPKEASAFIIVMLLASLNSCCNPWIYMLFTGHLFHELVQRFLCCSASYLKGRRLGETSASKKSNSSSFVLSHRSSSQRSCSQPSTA
Nature of the experiment: Antagonist activity at human OXTR expressed in CHOK1 cells assessed as oxytocin-induced beta-arrestin recruitment pre-incubated for 30 mins before oxytocin stimulation for 90 or 180 mins by chemiluminescence method. It is filed as functional, cell-based. The essentials:
(§1)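 PathHunter β-arrestin complementation assay, antagonist mode. Cells co-express ProLink-tagged GPCR and enzyme-acceptor-tagged β-arrestin and are pre-incubated with sample for 30 min at 37 °C or room temperature. Dose-response: 10 points, 3-fold dilutions from 20 μM, in duplicate.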

In another experiment the target is T3, Caspase-14 (Homo sapiens, UniProt P31944).
T3 sequence (P31944 whole entry): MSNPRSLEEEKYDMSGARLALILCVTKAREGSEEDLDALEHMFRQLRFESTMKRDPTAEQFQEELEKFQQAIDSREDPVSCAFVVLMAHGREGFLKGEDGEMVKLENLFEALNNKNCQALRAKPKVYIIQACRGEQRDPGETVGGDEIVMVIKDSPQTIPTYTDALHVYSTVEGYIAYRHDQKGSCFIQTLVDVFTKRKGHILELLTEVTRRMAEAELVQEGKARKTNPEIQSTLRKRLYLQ
The experiment in a line: Inhibition of human caspase 14 using Ac-WEHD-AMC fluorogenic peptide as substrate by fluorescence assay. The essentials:
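Activity followed as a time course of rising fluorescence from a fluorescently labelled peptide substrate. The initial linear slope (signal/min) was used.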

Experiment [4] concerns the target T4, Kallikrein-7 (Homo sapiens, UniProt P49862). The experiment in a line: Inhibition of recombinant human kallikrein 7 assessed as decrease in cleavage of E-cadherin at 10 uM after 30 mins or 2 hrs by silver staining based SDS-PAGE analysis.
Target sequence in this assay (P49862 30-253 limits assumed): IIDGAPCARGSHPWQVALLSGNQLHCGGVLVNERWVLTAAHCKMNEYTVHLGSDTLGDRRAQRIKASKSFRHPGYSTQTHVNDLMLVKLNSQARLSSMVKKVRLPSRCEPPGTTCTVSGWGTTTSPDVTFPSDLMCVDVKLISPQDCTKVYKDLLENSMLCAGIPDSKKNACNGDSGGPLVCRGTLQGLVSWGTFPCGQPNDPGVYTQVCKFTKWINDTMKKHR
The target of experiment [5] is T1, C-C chemokine receptor type 10 (Homo sapiens). The experiment in a line: Antagonist activity at CCR10 in human MDA-MB-231 cells assessed as inhibition of CCL27-induced proliferation up to 10 uM preincubated for 2 hrs followed by CCL27 addition measured after 48 hrs by MTT assay. The experiment is classed as functional, cell-based. The essentials:
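MDA-MB-231 cells are seeded at 10,000/well in serum-free DMEM for 24 h, then pretreated with compound for 2 h. CCL27 is added at 1 μg/mL final for 48 h. Viability is measured by MTT and compared with solvent control, mean ± SD, n = 3.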

In experiment [6] the target is T4, Kallikrein-7. The experiment in a line: Inhibition of recombinant human kallikrein 7 assessed as decrease in cleavage of desmoglein-2 at 10 uM after 30 mins or 2 hrs by silver staining based SDS-PAGE analysis.
Target sequence in this assay (P49862 30-253 limits assumed): as above
The target of experiment [7] is Atypical chemokine receptor 3 (Homo sapiens, UniProt P25106). Nature of the experiment: Agonist activity at human CXCR7 expressed in CHOK1 cells assessed as induction of beta-arrestin recruitment by chemiluminescence method. The experiment is classed as functional, cell-based. The essentials: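 PathHunter β-arrestin enzyme-fragment complementation assay in cells stably co-expressing ProLink-tagged GPCR and enzyme-acceptor-tagged β-arrestin. Sample is added to cells and incubated 90 or 180 min at 37 °C or room temperature, with 1% final vehicle. Detection reagent is added for 1 h at room temperature and chemiluminescence is read. % activity is taken relative to vehicle and maximal control ligand. Dose-response: 10 points, 3-fold dilutions from 20 μM, in duplicate.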
Chain of Atypical chemokine receptor 3 (P25106 whole entry, the tested form may be a part): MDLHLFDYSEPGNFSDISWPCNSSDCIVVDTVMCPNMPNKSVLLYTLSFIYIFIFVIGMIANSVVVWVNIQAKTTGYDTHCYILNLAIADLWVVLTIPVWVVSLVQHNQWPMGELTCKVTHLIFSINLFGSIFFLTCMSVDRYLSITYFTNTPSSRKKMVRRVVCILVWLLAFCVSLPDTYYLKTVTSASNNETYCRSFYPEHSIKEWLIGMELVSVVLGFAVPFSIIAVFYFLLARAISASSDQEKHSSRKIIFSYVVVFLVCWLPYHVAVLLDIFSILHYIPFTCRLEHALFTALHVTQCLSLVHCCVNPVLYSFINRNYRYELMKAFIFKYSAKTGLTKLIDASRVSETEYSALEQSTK

Experiment [8] addresses T4, Kallikrein-7. The experiment in a line: Inhibition of kallikrein 7 (unknown origin) by fluorescence assay. The essentials:
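Protease panel screen: 10-dose titrations, 3-fold serial dilution from 100 μM, singlet. Protease activity is followed as the time-course rise in fluorescence from a labeled peptide substrate, and the initial linear slope (signal/min) is analysed.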
Target sequence in this assay (P49862 whole entry): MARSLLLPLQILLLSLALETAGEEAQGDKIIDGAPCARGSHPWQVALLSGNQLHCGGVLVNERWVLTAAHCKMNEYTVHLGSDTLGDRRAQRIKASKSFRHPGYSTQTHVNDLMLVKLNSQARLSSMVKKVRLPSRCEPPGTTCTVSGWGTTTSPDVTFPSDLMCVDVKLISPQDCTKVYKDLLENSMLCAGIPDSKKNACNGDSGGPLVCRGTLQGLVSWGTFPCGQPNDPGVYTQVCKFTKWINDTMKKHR

Experiment [9] concerns the target T4, Kallikrein-7. The experiment in a line: Mixed type inhibition of kallikrein 7 (unknown origin) using fluorescently labeled peptide substrate by fluorescence assay based Michaelis-Menten kinetic plot analysis.
Target sequence in this assay (P49862 30-253 limits assumed): as the sequence (P49862 30-253 limits assumed) above
Experiment [10] addresses T5, C-C chemokine receptor type 10 (Homo sapiens, UniProt P46092).
T5 sequence (P46092 whole entry): T1 sequence (whole entry)
Nature of the experiment: Antagonist activity at human CCR10 expressed in human U2OS cells assessed as inhibition of CCL27-induced beta-arrestin recruitment pre-incubated for 30 mins before CCL27 stimulation for 90 or 180 mins by chemiluminescence method. It is filed as functional, cell-based. The essentials: as §1

For experiment [11], the system named is MDA-MB-231. Nature of the experiment: Antimigratory activity against human MDA-MB-231 cells at 10 uM after 48 hrs by transwell migration assay relative to control. The experiment is classed as functional.

One may read the IC50 as the concentration needed to halve the response being measured. The inhibition is the share of the control response that was lost under treatment. Broadly, the EC50 is the concentration that produces a half-maximal response. Turning to `CC[C@H](C)[C@@H](OC(=O)/C=C/c1ccccc1)C(=O)N1CCC[C@H]1C(=O)NCC(=O)N(C)[C@@H](CC(C)C)C(=O)N[C@@H](C)C(=O)N(C)[C@H](Cc1ccccc1)C(=O)N1CCC[C@H]1C(=O)OC` (X1-PG[NMeL]A[dNMeF]P-OMe), the IC50 with MDA-MB-231 [1] worked out at 16.7 µM; at Oxytocin receptor it was 6.78 µM; against Caspase-14, 10.1 µM; against Kallikrein-7 [8] it was 18.9 µM; in experiment [10], 0.44 µM. Also, the Activity in experiment [2] came out at 77%; in experiment [3], 98%; with MDA-MB-231 [11] it was 60%. The inhibition result on Kallikrein-7 [4], on Kallikrein-7 [6] and at Kallikrein-7 [9] was “Active” each time. Besides, in [5], the inhibition was 10%. Moreover, the EC50 in experiment [7] turned out to be 3.97 µM.

The record behind these values is ChEMBL document CHEMBL4138319, “Discovery, Synthesis, Pharmacological Profiling, and Biological Characterization of Brintonamides A-E, Novel Dual Protease and GPCR Modulators from a Marine Cyanobacterium” (J Med Chem, 2018).
